14 molecules from ChEMBL document CHEMBL4270645, “Structure-activity relationship study of hypoxia-activated prodrugs for proteoglycan-targeted chemotherapy in chondrosarcoma” (Eur J Med Chem, 2018) can be followed below.

Series [1] has as its target Aggrecan core protein (Bos taurus) (UniProt P13608). Nature of the series: Binding affinity to bovine articular cartilage aggrecan at 500 uM by SPR analysis. Put shortly:
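Aggrecan immobilised on sensor chip, free sites blocked with 1 M ethanolamine pH 8.5. Primary screen as binding level at 500 µM analyte in HBS-P+ running buffer, 30 µL/min, 600 s association, 200 s dissociation. Response corrected against a flow cell without aggrecan; regeneration with 2 M NaCl, 150 s.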
Background: In SPR one partner is held on a chip, and binding of the other changes the refractive index at the surface.

Series [2] concerns H-EMC-SS. Nature of the series: Selectivity index, ratio of IC50 for human HEMC-SS cells under normoxic condition to IC50 for human HEMC-SS cells under hypoxic condition. It counts as functional.
The subject of series [3] is H-EMC-SS. Put plainly: Antiproliferative activity against human HEMC-SS cells treated for 24 hrs under normoxic condition followed by compound wash-out and incubated under normoxic condition for 48 hrs by alamar blue assay. The class given is cell-based. Put shortly:
(§1)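 HEMC-SS chondrosarcoma cells (DMEM/F12, 10% FCS, gentamicin) seeded 20.10^3/well, adhered overnight; drug dilution series added, final DMSO 0.5%. Exposed 24 h under normoxia (21% O2, 5% CO2, 37°C) or hypoxia (N2, O2<0.3%, 37°C), then washed with PBS and grown 48 h in normoxia. AlamarBlue viability; IC50 = 50% growth inhibition; at least triplicate, mean ± SD.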

The subject of series [4] is H-EMC-SS. Nature of the series: Antiproliferative activity against human HEMC-SS cells treated for 24 hrs under hypoxic condition followed by compound wash-out and incubated under normoxic condition for 48 hrs by alamar blue assay. The class given is functional, cell-based. Put shortly: as §1
(In general: Resazurin is reduced to fluorescent resorufin, in cell work by metabolically active cells.)

Series [5] addresses Aggrecan core protein (Bos taurus, UniProt P13608). Nature of the series: Binding affinity to bovine articular cartilage aggrecan by SPR analysis.
Series [6] can be described thus: Prodrug activation in pH 7.4 PBS buffer assessed as 25 ug/ml Escherichia coli nitroreductase-mediated corresponding phosphoramidate anion formation by measuring half life at 37 degC in presence of NADPH by RP-HPLC analysis. Conditions: isolated protein. Put shortly:
(§2)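 Recombinant E. coli nitroreductase (final 25 or 15 µg/mL) with prodrug 17 µM and NADPH 0.9 mM final, in 10 mM sodium phosphate pH 7.4, 37°C. Aliquots over 2 h run on C18 RP-HPLC; remaining prodrug from peak area at 322 nm. Enzyme-free NADPH controls run in parallel.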

The nature of series [7]: Prodrug activation in pH 7.4 PBS buffer assessed as 15 ug/ml Escherichia coli nitroreductase-mediated corresponding phosphoramidate anion formation by measuring half life at 37 degC in presence of NADPH by RP-HPLC analysis. As to conditions: isolated protein. In outline: as §2
The nature of series [8]: Stability in rabbit plasma at 37 degC after 24 hrs by 31P NMR analysis. The class given is ADME, cell-free, Oryctolagus cuniculus. In outline: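 Heparinised rabbit blood centrifuged (4°C, 1300 g, 10 min) to give plasma. About 10 mg prodrug in 90 µL CH3CN plus 330 µL plasma, followed by 31P NMR at 37°C over 24 h; peak areas, average of two runs.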
A short description of series [9]: Prodrug activation in 3 equiv sodium dithionite/CH3CN,/cacodylate buffer at pH 7.4 assessed as bis(2-chloroethyl)phosphoramidate anion formation by measuring half life at 37 degC by 31P NMR analysis. The class given is physicochemical. Put shortly:
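Incubation with 3 equiv sodium dithionite in CH3CN/0.1 M cacodylate buffer pH 7.4, probe at 37°C. 31P NMR spectra over 24 h against coaxial Ph3PO reference (26 ppm). Parent loss and phosphoramidate anion formation quantified from peak areas; average of two runs.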

Series [10] is described as follows: Chemical stability in 3 equiv sodium dithionite/CH3CN,/cacodylate buffer at pH 7.4 at 37 degC after 24 hrs by 31P NMR analysis. The class given is physicochemical. As to conditions: pH 7.4, 24 h.
The nature of series [11]: Chemical stability in pH 7.4 sodium phosphate buffer assessed as drug metabolism at 17 uM at 37 degC after 24 hrs by RP-HPLC analysis. Conditions: read-out: Drug metabolism. The class given is physicochemical. In outline: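 Prodrug at 17 µM in 10 mM sodium phosphate pH 7.4 with 0.13% DMSO, 37°C. Aliquots over 24 h run directly on C18 RP-HPLC (H2O/ACN gradient with 15 mM TFA). Remaining prodrug calculated from peak area at 322 nm.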

A short description of series [12]: Prodrug activation in pH 7.4 PBS buffer assessed as 15 to 25 ug/ml Escherichia coli nitroreductase-mediated bis(2-chloroethyl)phosphoramidate anion formation by measuring half life at 37 degC in presence of NADPH by RP-HPLC analysis. Conditions: isolated protein. Put shortly:
as §2

Active and inactive are the calls of the source. The calls are words filed in the database; no cut-off is given here.

Sequence of Aggrecan core protein (P13608 whole entry): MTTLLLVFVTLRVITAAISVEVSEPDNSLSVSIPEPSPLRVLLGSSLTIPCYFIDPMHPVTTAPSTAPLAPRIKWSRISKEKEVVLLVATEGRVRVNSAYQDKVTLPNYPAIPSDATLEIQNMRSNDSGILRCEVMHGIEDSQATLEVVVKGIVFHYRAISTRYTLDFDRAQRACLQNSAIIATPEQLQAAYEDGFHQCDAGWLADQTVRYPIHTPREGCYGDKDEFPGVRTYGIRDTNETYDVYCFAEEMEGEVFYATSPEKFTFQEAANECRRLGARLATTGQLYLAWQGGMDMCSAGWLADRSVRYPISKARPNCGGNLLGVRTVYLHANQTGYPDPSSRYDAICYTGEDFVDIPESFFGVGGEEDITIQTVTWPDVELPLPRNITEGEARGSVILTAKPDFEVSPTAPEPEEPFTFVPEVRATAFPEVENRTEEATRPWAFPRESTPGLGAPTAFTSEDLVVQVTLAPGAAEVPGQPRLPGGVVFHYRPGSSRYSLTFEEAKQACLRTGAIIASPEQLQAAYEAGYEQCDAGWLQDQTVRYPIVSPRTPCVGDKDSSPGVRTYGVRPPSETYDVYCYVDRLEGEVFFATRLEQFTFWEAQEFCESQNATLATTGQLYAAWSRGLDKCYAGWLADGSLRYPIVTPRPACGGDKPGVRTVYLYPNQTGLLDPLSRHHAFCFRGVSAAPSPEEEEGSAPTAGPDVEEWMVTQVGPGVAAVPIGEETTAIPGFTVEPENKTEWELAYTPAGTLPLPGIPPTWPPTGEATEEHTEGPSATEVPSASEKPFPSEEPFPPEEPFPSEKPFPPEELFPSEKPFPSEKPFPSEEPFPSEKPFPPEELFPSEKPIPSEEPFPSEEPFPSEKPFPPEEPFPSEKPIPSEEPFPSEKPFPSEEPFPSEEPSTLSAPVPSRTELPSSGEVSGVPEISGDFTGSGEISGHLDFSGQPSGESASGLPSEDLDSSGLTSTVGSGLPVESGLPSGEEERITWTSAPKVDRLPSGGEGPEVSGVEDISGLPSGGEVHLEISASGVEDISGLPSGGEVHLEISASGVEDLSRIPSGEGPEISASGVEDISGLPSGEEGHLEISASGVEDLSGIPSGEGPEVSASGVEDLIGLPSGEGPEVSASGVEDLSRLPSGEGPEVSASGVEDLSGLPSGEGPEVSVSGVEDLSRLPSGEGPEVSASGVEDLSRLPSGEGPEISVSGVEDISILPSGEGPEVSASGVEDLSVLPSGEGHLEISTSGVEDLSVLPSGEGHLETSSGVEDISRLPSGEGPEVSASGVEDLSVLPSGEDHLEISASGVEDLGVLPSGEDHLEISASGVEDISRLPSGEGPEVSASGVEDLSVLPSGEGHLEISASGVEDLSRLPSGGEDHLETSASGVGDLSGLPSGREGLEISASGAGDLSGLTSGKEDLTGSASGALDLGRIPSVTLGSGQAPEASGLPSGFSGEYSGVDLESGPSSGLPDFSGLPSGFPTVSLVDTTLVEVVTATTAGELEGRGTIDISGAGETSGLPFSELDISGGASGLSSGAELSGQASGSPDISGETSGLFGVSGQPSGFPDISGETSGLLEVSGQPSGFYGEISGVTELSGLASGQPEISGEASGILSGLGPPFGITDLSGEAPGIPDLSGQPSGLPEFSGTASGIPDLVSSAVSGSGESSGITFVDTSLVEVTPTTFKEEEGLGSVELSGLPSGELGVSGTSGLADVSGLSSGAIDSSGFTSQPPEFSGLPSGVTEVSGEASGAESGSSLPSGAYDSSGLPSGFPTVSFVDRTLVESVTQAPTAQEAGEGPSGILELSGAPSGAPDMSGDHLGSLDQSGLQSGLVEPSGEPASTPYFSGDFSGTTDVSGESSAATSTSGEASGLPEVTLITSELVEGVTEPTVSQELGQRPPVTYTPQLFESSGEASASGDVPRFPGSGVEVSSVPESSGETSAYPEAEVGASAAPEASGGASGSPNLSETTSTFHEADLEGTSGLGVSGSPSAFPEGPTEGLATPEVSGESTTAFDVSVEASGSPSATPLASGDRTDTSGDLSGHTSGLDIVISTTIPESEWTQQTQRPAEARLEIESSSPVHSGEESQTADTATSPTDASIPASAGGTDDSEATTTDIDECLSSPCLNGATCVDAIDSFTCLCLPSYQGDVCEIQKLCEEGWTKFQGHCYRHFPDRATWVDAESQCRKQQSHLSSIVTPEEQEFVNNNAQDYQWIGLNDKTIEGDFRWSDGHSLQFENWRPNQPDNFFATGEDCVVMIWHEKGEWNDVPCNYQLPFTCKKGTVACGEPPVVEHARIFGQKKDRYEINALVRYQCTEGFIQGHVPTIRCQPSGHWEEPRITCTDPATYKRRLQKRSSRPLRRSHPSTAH
Sequence of Aggrecan core protein (Bos taurus) (P13608 whole entry): as above

For `Cn1c(COP(=O)(NCCCCC[N+](C)(C)C)N(CCCl)CCCl)cnc1[N+](=O)[O-].[I-]` (stereo not drawn), the result in series [1] was Active. For the same molecule, the “Ratio IC50” value in series [2] is 11. For the same molecule, the 50% inhibitory concentration (IC50) (commonly the concentration that inhibits the measured activity by half) turned out to be 25.8 µM in series [3] and 2400 nM in series [4]. Also, in series [5], the dissociation constant (Kd) – broadly, the equilibrium constant for the complex coming apart – was determined as 4.22 mM.
`CC[N+](C)(C)CCCCCNP(=O)(OCc1cnc([N+](=O)[O-])n1C)N(CCCl)CCCl.[I-]` (stereo not drawn): in series [1], the result was Active. The “Ratio IC50” value in [2] was found to be 11. Besides, the values for the IC50 in series [3] and in series [4] were 15.8 µM and 1500 nM, respectively. Moreover, the Kd in [5] was determined as 3.56 mM.
Consider `CC[N+](CC)(CC)CCCNP(=O)(OCc1cnc([N+](=O)[O-])n1C)N(CCCl)CCCl.[I-]` (stereo not drawn), for which the outcome in series [1] was Active. The “Ratio IC50” value in series [2] is recorded as 7. For the same molecule, the IC50 in series [3] stood at 9.7 µM; in series [4], 1400 nM. Also, the Kd in series [5] came to 3.49 mM.
Turning to `CC[N+](C)(CC)CCCCNP(=O)(OCc1cnc([N+](=O)[O-])n1C)N(CCCl)CCCl.[I-]` (stereo not drawn), the outcome in [1] was Active. Also, the “Ratio IC50” value in series [2] was determined as 6. The IC50 in [3] is 13.4 µM; in [4], 2400 nM. For the same molecule, in series [5], the dissociation constant Kd came to 4.97 mM.
`Cn1c(COP(=O)(NCCC[N+](C)(C)C)N(CCCl)CCCl)cnc1[N+](=O)[O-].[I-]` (stereo not drawn): in series [1], the outcome was Active. The “Ratio IC50” value in series [2] is 7. In addition, the figures for the IC50 in series [3] and in series [4] were 29.3 µM and 4300 nM, respectively. Moreover, the t1/2 is 5 min in series [6] and 15 min in series [7]. Besides, binding in [5] was put at a Kd of 1.29 mM.
Take `Cn1c(COP(=O)(NCCCC[N+](C)(C)Cc2ccccc2)N(CCCl)CCCl)cnc1[N+](=O)[O-].[I-]` (stereo not drawn): in series [1], the outcome was Active. Further, the “Ratio IC50” value in series [2] came out at 10. The half-maximal inhibitory concentration (IC50) was determined as 18 µM in series [3] and 1800 nM in [4]. The molecule further had a Kd in [5] of 5.27 mM.
With `Cn1c(COP(=O)(NCCBr)NCCBr)cnc1[N+](=O)[O-]` [EVOFOSFAMIDE], the “Ratio IC50” value in [2] is reported as 23. Also, the half-maximal inhibitory concentration (IC50) was determined as 2.9 µM in series [3] and 130 nM in [4].
Take `CC[N+](C)(CCCNP(=O)(OCc1cnc([N+](=O)[O-])n1C)N(CCCl)CCCl)Cc1ccccc1.[I-]` (stereo not drawn): the “Ratio IC50” value in [2] was 10. The results for the half-maximal inhibitory concentration (IC50) in [3] and in series [4] were 20.8 µM and 2100 nM, respectively.
Consider `CC[N+](C)(C)CCCCNP(=O)(OCc1cnc([N+](=O)[O-])n1C)N(CCCl)CCCl.[I-]` (stereo not drawn), for which the outcome in series [1] was Active. In [2], the “Ratio IC50” value was 7. For the same molecule, the IC50 was found to be 10.2 µM in [3] and 1500 nM in series [4]. The affinity in series [5], expressed as Kd, was 2.02 mM.
`Cn1c(COP(=O)(NCC[N+](C)(C)Cc2ccccc2)N(CCCl)CCCl)cnc1[N+](=O)[O-].[I-]` (stereo not drawn): the outcome in series [1] was Active. For the same molecule, the “Ratio IC50” value in [2] turned out to be 6. Besides, the values for the half-inhibitory concentration (IC50) in series [3] and in series [4] were 6.4 µM and 1100 nM, respectively. In series [5], this molecule registered a Kd of 2.9 mM.
Turning to `CC[N+](C)(CCCCCNP(=O)(OCc1cnc([N+](=O)[O-])n1C)N(CCCl)CCCl)Cc1ccccc1.[I-]` (stereo not drawn), the result in [1] was Active. In addition, the “Ratio IC50” value in series [2] is 16. Moreover, the IC50 amounted to 12.9 µM in series [3] and 800 nM in series [4]. For the same molecule, the Kd in series [5] was found to be 3.47 mM.
`CC[N+](C)(CCCCNP(=O)(OCc1cnc([N+](=O)[O-])n1C)N(CCCl)CCCl)Cc1ccccc1.[I-]` (stereo not drawn): in series [1], the result was Active. Further, the Stability result in series [8] and in [10] was “Stable” throughout. Besides, the “Ratio IC50” value in series [2] came out at 24. The t1/2 was below 2 min in [9] and below 1 min in series [12]. Besides, the half-maximal inhibitory concentration (IC50) was found to be 40.7 µM in [3] and 1700 nM in [4]. Also, the degraded at 24 h, 17 µM in [11] is below 5%. Also, binding in series [5] was put at a Kd of 2.1 mM.
With `Cn1c(COP(=O)(NCCCCC[N+](C)(C)Cc2ccccc2)N(CCCl)CCCl)cnc1[N+](=O)[O-].[I-]` (stereo not drawn), the result in series [1] was Active. The “Ratio IC50” value in [2] is recorded as 10. The IC50 in [3] amounted to 28.9 µM; in [4], 2800 nM. Further, in series [5], binding was put at a Kd of 2.55 mM.
On to `Cn1c(COP(=O)(NCCC[N+](C)(C)Cc2ccccc2)N(CCCl)CCCl)cnc1[N+](=O)[O-].[I-]` (stereo not drawn), for which the result in [1] was Active. Further, the “Ratio IC50” value in [2] worked out at 14. In addition, the IC50 turned out to be 5.4 µM in series [3] and 400 nM in series [4]. The dissociation constant (Kd) in [5] turned out to be 2.99 mM.
